{
  "source": "ChEMBL document CHEMBL4425098",
  "about": "“Thiolactomycin-Based Inhibitors of Bacterial β-Ketoacyl-ACP Synthases with in Vivo Activity” (J Med Chem, 2016)",
  "data": [
    {"test": "Binding affinity to Mycobacterium tuberculosis FabB C171Q mutant expressed in Mycobacterium smegmatis MC2 155 by intrinsic tryptophan fluorescence quenching-based fluorimetric method", "how_it_was_run": "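Kd by quenching of intrinsic tryptophan fluorescence (excitation 280 nm, emission 337 nm). Inhibitor stocks in DMSO or buffer were titrated into 1 μM His-tag-purified enzyme in 50 mM Tris-HCl, 150 mM NaCl, 1 mM DTT, pH 8.5. mtFabB was expressed in M. smegmatis MC²155; saFabF was expressed in E. coli BL21(DE3) pLysS.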", "units": {"Ki": "µM"}, "values": [
      {"smiles": "C=C/C(C)=C/[C@@]1(C)SC(=O)C=C1OCC(=O)NCCNC(=O)OC(C)(C)C", "Ki": "> 200"},
      {"smiles": "C=C/C(C)=C/[C@@]1(C)SC(=O)C=C1OCC(=O)NCCN=[N+]=[N-]", "Ki": "> 200"},
      {"smiles": "C=C/C(C)=C/[C@@]1(C)SC(=O)C(C)=C1O", "note": "[THIOLACTOMYCIN]", "Ki": 175}
    ]}
  ]
}
